In ChEMBL document CHEMBL2146434, “Synthesis and biological evaluation of new amino acid and dipeptide derivatives of neocryptolepine as anticancer agents” (J Med Chem, 2012):

Columns and labels:
[1] = test system: Lewis lung carcinoma cell line; experiment: Antineoplastic activity against mouse LLC cells xenografted in C57BL/6 mouse assessed as tumor growth inhibition at 100 mg/kg/day measured on day 21; details: 504 h, read-out: TGI
[2] = test system: Lewis lung carcinoma cell line; experiment: Antineoplastic activity against mouse LLC cells xenografted in C57BL/6 mouse assessed as tumor growth inhibition at 100 mg/kg/day measured on day 12; details: 288 h, read-out: TGI
[3] = test system: Lewis lung carcinoma cell line; experiment: Antineoplastic activity against mouse LLC cells xenografted in C57BL/6 mouse assessed as tumor growth inhibition at 100 mg/kg/day measured on day 23; details: 552 h, read-out: TGI
[4] = test system: Lewis lung carcinoma cell line; experiment: Antineoplastic activity against mouse LLC cells xenografted in C57BL/6 mouse assessed as tumor growth inhibition at 100 mg/kg/day measured on day 24; details: 576 h, read-out: TGI
[5] = test system: Lewis lung carcinoma cell line; experiment: Antineoplastic activity against mouse LLC cells xenografted in C57BL/6 mouse assessed as tumor growth inhibition at 100 mg/kg/day measured on day 19; details: 456 h, read-out: TGI
[6] = test system: Lewis lung carcinoma cell line; experiment: Antineoplastic activity against mouse LLC cells xenografted in C57BL/6 mouse assessed as tumor growth inhibition at 100 mg/kg/day measured on day 18; details: 432 h, read-out: TGI
[7] = test system: Lewis lung carcinoma cell line; experiment: Antineoplastic activity against mouse LLC cells xenografted in C57BL/6 mouse assessed as tumor growth inhibition at 100 mg/kg/day measured on day 14; details: 336 h, read-out: TGI
[8] = test system: Lewis lung carcinoma cell line; experiment: Antineoplastic activity against mouse LLC cells xenografted in C57BL/6 mouse assessed as tumor growth inhibition at 100 mg/kg/day measured on day 11; details: 264 h, read-out: TGI
[9] = test system: Lewis lung carcinoma cell line; experiment: Antineoplastic activity against mouse LLC cells xenografted in C57BL/6 mouse assessed as tumor growth inhibition at 100 mg/kg/day measured on day 17; details: 408 h, read-out: TGI
[10] = test system: Lewis lung carcinoma cell line; experiment: Antineoplastic activity against mouse LLC cells xenografted in C57BL/6 mouse assessed as tumor growth inhibition at 100 mg/kg/day measured on day 16; details: 384 h, read-out: TGI
[11] = Octanol-water partition coefficient, log P of the compound in PBS buffer at pH 7.4 by spectrophotometric analysis; assay type: physicochemical
In short: (§1)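 Octanol–water partitioning, with log P defined as log(C_octanol/C_water). Compound in the aqueous phase was measured spectrophotometrically, and octanol content was obtained by subtracting the supernatant concentration from the total. Values are the mean of two independent experiments, each run in triplicate.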

A549 = experiment: Cytotoxicity against human A549 cells after 72 hrs by SRB assay; assay type: functional, cell-based; details: A549, 72 h
In short: (§2)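 IC50 is the compound concentration giving 50% inhibition of cell proliferation. It was determined on normal mouse BALB/3T3 fibroblasts and on human A549, MCF-7 and LoVo cancer lines, with doxorubicin hydrochloride and DiMIQ as reference compounds.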

Mus musculus [12] = experiment: Toxicity in C57BL/6 mouse xenografted with mouse LLC cells assessed as body weight loss at 30 mg/kg/day, sc administered on day 9 to day 12 of tumor implantation; assay type: organism-based; design: route subcutaneous; details: in vivo
In short: (§3)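 Mouse Lewis lung carcinoma (LLC) cells inoculated sc into mice. Daily dosing from day 9: 15 mg kg⁻¹ day⁻¹ through day 13 or 30 mg kg⁻¹ day⁻¹ through day 12; 25 or 50 mg kg⁻¹ day⁻¹ through day 13. Route is given as ip in tables and text but sc in figure legends. Body weight monitored for loss alongside tumor growth. Single 100 mg/kg cyclophosphamide dose as cytostatic control.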

[13] = Octanol-water partition coefficient, log P of the compound in citric buffer at pH 2.5 by spectrophotometric analysis; assay type: physicochemical; in short: as §1
[14] = test system: Lewis lung carcinoma cell line; experiment: Antineoplastic activity against mouse LLC cells xenografted in C57BL/6 mouse assessed as tumor growth inhibition at 50 mg/kg/day, ip administered on day 9 to day 13 of tumor implantation measured on day 23; assay type: functional; details: route intraperitoneal, read-out: TGI
In short: (§4)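 Mice bore Lewis lung carcinoma (LLC) inoculated subcutaneously and received test agents intraperitoneally at 15–50 mg kg⁻¹ day⁻¹ from day 9 or day 10. A single 100 mg/kg cyclophosphamide dose was the cytostatic control. Tumor growth was followed as the group median, and TGI% was calculated from medians versus untreated controls. Significance was tested by nonparametric Kruskal–Wallis multiple comparison, p < 0.05.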

[15] = test system: Lewis lung carcinoma cell line; experiment: Antineoplastic activity against mouse LLC cells xenografted in C57BL/6 mouse assessed as tumor growth inhibition at 25 mg/kg/day, ip administered on day 9 to day 13 of tumor implantation measured on day 11; assay type: functional; details: route intraperitoneal, read-out: TGI; in short: as §4
[16] = test system: Lewis lung carcinoma cell line; experiment: Antineoplastic activity against mouse LLC cells xenografted in C57BL/6 mouse assessed as tumor growth inhibition at 25 mg/kg/day, ip administered on day 9 to day 13 of tumor implantation measured on day 21; assay type: functional; details: route intraperitoneal, read-out: TGI; in short: as §4
[17] = test system: Lewis lung carcinoma cell line; experiment: Antineoplastic activity against mouse LLC cells xenografted in C57BL/6 mouse assessed as tumor growth inhibition at 50 mg/kg/day, ip administered on day 9 to day 13 of tumor implantation measured on day 16; assay type: functional; details: route intraperitoneal, read-out: TGI; in short: as §4
[18] = test system: Lewis lung carcinoma cell line; experiment: Antineoplastic activity against mouse LLC cells xenografted in C57BL/6 mouse assessed as tumor growth inhibition at 25 mg/kg/day, ip administered on day 9 to day 13 of tumor implantation measured on day 23; assay type: functional; details: route intraperitoneal, read-out: TGI; in short: as §4
Mus musculus [19] = experiment: Toxicity in C57BL/6 mouse xenografted with mouse LLC cells at 25 to 50 mg/kg/day, ip administered on day 9 to day 13 of tumor implantation; assay type: organism-based; design: route intraperitoneal; details: in vivo; in short: as §3
[20] = Dissociation constant, pKa of the compound in PBS buffer at 5 uM at pH 2 to 10 by UV-spectrophotometric analysis; assay type: physicochemical
In short: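 UV spectrophotometric titration at a final compound concentration of 5 μM. At this concentration the absorbance–concentration relationship stayed linear. pKa was read from spectral changes across pH.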

LoVo = experiment: Cytotoxicity against human LoVo cells after 72 hrs by SRB assay; assay type: functional, cell-based; in short: as §2
Mus musculus [21] = experiment: Toxicity in C57BL/6 mouse xenografted with mouse LLC cells assessed as body weight loss at 50 mg/kg/day, sc administered on day 9 to day 13 of tumor implantation; assay type: organism-based; design: route subcutaneous; details: in vivo; in short: as §3
[22] = test system: Lewis lung carcinoma cell line; experiment: Antineoplastic activity against mouse LLC cells xenografted in C57BL/6 mouse assessed as tumor growth inhibition at 50 mg/kg/day, ip administered on day 9 to day 13 of tumor implantation measured on day 11; assay type: functional; details: route intraperitoneal, read-out: TGI; in short: as §4
Mus musculus [23] = experiment: Toxicity in C57BL/6 mouse xenografted with mouse LLC cells assessed as body weight loss at 15 mg/kg/day, sc administered on day 9 to day 13 of tumor implantation; assay type: organism-based; design: route subcutaneous; details: in vivo
In short: (§5)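 Body weight was tracked in C57BL/6 mice bearing subcutaneously inoculated LLC during therapy given daily from day 9 to day 13. A single 100 mg/kg dose of cyclophosphamide served as the cytostatic control group.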

[24] = test system: Lewis lung carcinoma cell line; experiment: Antineoplastic activity against mouse LLC cells xenografted in C57BL/6 mouse assessed as tumor growth inhibition at 25 mg/kg/day, ip administered on day 9 to day 13 of tumor implantation measured on day 16; assay type: functional; details: route intraperitoneal, read-out: TGI; in short: as §4
[25] = test system: Lewis lung carcinoma cell line; experiment: Antineoplastic activity against mouse LLC cells xenografted in C57BL/6 mouse assessed as tumor growth inhibition at 25 mg/kg/day, ip administered on day 9 to day 13 of tumor implantation measured on day 18; assay type: functional; details: route intraperitoneal, read-out: TGI; in short: as §4
[26] = test system: Lewis lung carcinoma cell line; experiment: Antineoplastic activity against mouse LLC cells xenografted in C57BL/6 mouse assessed as tumor growth inhibition at 25 mg/kg/day, ip administered on day 9 to day 13 of tumor implantation measured on day 14; assay type: functional; details: route intraperitoneal, read-out: TGI; in short: as §4
MCF7 = experiment: Cytotoxicity against human MCF7 cells after 72 hrs by SRB assay; assay type: functional, cell-based; details: MCF7, 72 h; in short: as §2
Mus musculus [27] = experiment: Toxicity in C57BL/6 mouse xenografted with mouse LLC cells assessed as body weight loss at 30 mg/kg/day, ip administered on day 9 to day 12 of tumor implantation; assay type: organism-based; design: route intraperitoneal; details: in vivo; in short: as §3
[28] = Toxicity in human erythrocytes assessed as hemolysis at 0.3 mM after 30 mins by spectrophotometric analysis; assay type: cell-based, Erythrocyte; details: read-out: Activity
In short: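 Human erythrocyte suspension under isotonic conditions (pH 7.4, hematocrit 50%). Compound added across a concentration series and incubated 30 min at 37 °C before hemolysis was scored. Mean ± SD of three individual determinations. Statistics by Mann–Whitney U test, p < 0.05.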

[29] = test system: Lewis lung carcinoma cell line; experiment: Antineoplastic activity against mouse LLC cells xenografted in C57BL/6 mouse assessed as tumor growth inhibition at 50 mg/kg/day, ip administered on day 9 to day 13 of tumor implantation measured on day 21; assay type: functional; details: route intraperitoneal, read-out: TGI; in short: as §4
[30] = test system: Lewis lung carcinoma cell line; experiment: Antineoplastic activity against mouse LLC cells xenografted in C57BL/6 mouse assessed as tumor growth inhibition at 50 mg/kg/day, ip administered on day 9 to day 13 of tumor implantation measured on day 14; assay type: functional; details: route intraperitoneal, read-out: TGI; in short: as §4
Mus musculus [31] = experiment: Toxicity in C57BL/6 mouse xenografted with mouse LLC cells assessed as body weight loss at 25 mg/kg/day, sc administered on day 9 to day 13 of tumor implantation; assay type: organism-based; design: route subcutaneous; details: in vivo; in short: as §5
[32] = test system: Lewis lung carcinoma cell line; experiment: Antineoplastic activity against mouse LLC cells xenografted in C57BL/6 mouse assessed as tumor growth inhibition at 50 mg/kg/day, ip administered on day 9 to day 13 of tumor implantation measured on day 18; assay type: functional; details: route intraperitoneal, read-out: TGI; in short: as §4
Mus musculus [33] = experiment: Toxicity in C57BL/6 mouse xenografted with mouse LLC cells assessed as body weight loss at 15 mg/kg/day, ip administered on day 9 to day 13 of tumor implantation; assay type: organism-based; design: route intraperitoneal; details: in vivo; in short: as §5
KB = experiment: Cytotoxicity against human KB cells after 72 hrs by SRB assay; assay type: functional, cell-based
[34] = Solubility of the compound in water; assay type: physicochemical; details: buffer

O=P1(N(CCCl)CCCl)NCCCO1 (stereo not drawn) [CYCLOPHOSPHAMIDE ANHYDROUS]
inhibition in vivo at 100 mg/kg/day [1]: 21.3%
inhibition in vivo at 100 mg/kg/day [2]: 24.1%
inhibition in vivo at 100 mg/kg/day [3]: 30.4%
inhibition in vivo at 100 mg/kg/day [4]: 0%
inhibition in vivo at 100 mg/kg/day [5]: 40%
inhibition in vivo at 100 mg/kg/day [6]: 12.5%
inhibition in vivo at 100 mg/kg/day [7]: 36.8%
inhibition in vivo at 100 mg/kg/day [8]: 49.8%
inhibition in vivo at 100 mg/kg/day [9]: 37%
inhibition in vivo at 100 mg/kg/day [10]: 31.9%

Cc1c2c3cc(NC(=O)CNC(=O)CN)ccc3nc-2n(C)c2ccccc12.Cl.Cl
logD [11]: -0.2
IC50 (A549): 900 nM
Activity (Mus musculus [12]): <= 15%
logP [13]: -1.9
inhibition in vivo at 50 mg/kg/day [14]: 42.9%
inhibition in vivo at 25 mg/kg/day [15]: 37.4%
inhibition in vivo at 25 mg/kg/day [16]: 28%
inhibition in vivo at 50 mg/kg/day [17]: 52.2%
inhibition in vivo at 25 mg/kg/day [18]: 35.8%
Activity (Mus musculus [19]): Non-toxic
pKa at 5 µM [20]: 7.5
IC50 (LoVo): 730 nM
Activity (Mus musculus [21]): <= 15%
inhibition in vivo at 50 mg/kg/day [22]: 46.9%
Activity (Mus musculus [23]): <= 15%
inhibition in vivo at 25 mg/kg/day [24]: 27.2%
inhibition in vivo at 25 mg/kg/day [25]: 22.4%
inhibition in vivo at 25 mg/kg/day [26]: 31.8%
IC50 (MCF7): 2700 nM
Activity (Mus musculus [27]): <= 15%
hemolysis at 0.5 h, 300 µM [28]: 9.97%
inhibition in vivo at 50 mg/kg/day [29]: 29.3%
inhibition in vivo at 50 mg/kg/day [30]: 62.6%
Activity (Mus musculus [31]): <= 15%
inhibition in vivo at 50 mg/kg/day [32]: 38.3%
Activity (Mus musculus [33]): <= 15%
IC50 (KB): 4650 nM
solubility [34]: soluble
